In ChEMBL document CHEMBL1133472, “Synthesis and evaluation of N,N-dialkyl enkephalin-based affinity labels for delta opioid receptors” (J Med Chem, 2000):
Square brackets hold non-standard residues; d marks the D form. Peptide text beside a SMILES is read from it. * marks the point of attachment. ξ: configuration not given here. Tyr(Nα,Nα-Bn2) = O=C([C@H](Cc1ccc(O)cc1)N(Cc1ccccc1)Cc1ccccc1)*; Tyr(Nα,Nα-allyl2) = C=CCN(CC=C)[C@@H](Cc1ccc(O)cc1)C(=O)*; X1 = O=C(C(Cc1ccc(O)cc1)N(Cc1ccccc1)Cc1ccccc1)*; Phe(4-NH2) = Nc1ccc(C[C@H](N)C(=O)O)cc1; Aib = CC(C)(N)C(=O)O; BrAc = O=C(CBr)*; ξA = CC(N)C(=O)O

Key:
[1] = target: Delta-type opioid receptor (Mus musculus, UniProt P32300); assay: Binding affinity was measured in cloned Opioid receptor delta 1 expressed in CHO cells using [3H]- DPDPE as radioligand.; type: cell-based
Sequence of Delta-type opioid receptor (P32300 whole entry): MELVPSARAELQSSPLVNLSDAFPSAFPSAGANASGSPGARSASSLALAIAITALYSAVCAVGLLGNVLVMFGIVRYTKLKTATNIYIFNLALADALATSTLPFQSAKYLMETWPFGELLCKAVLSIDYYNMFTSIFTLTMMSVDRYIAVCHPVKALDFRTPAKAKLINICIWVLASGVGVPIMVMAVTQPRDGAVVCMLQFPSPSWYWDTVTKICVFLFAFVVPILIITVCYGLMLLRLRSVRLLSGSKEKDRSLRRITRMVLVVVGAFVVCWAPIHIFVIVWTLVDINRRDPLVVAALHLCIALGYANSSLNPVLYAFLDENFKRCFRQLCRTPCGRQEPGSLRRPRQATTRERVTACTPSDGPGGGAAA
Method in brief: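 Mouse δ receptor stably expressed in CHO cells; washed membranes (100 µg protein) incubated 90 min at 22 °C in 50 mM Tris pH 7.4 with 3 mM Mg2+ and peptidase inhibitors (bestatin, captopril, L-leucyl-L-leucine). [3H]DPDPE at 0.5-0.8 nM; nonspecific binding with 10 µM DPDPE. Filtration on PEI-soaked GF/B, scintillation counting.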

[2] = tested on: mu (Rattus norvegicus) & delta (Mus musculus) opioid receptors; assay: Ratio of IC50 against mu opioid receptor to that of delta opioid receptor
[3] = target: Mu-type opioid receptor (Rattus norvegicus, UniProt P33535); assay: Binding affinity was measured in cloned Opioid receptor mu 1 expressed in CHO cells using [3H]- DAMGO as radioligand.; type: cell-based
Sequence of Mu-type opioid receptor (P33535 whole entry, looked up): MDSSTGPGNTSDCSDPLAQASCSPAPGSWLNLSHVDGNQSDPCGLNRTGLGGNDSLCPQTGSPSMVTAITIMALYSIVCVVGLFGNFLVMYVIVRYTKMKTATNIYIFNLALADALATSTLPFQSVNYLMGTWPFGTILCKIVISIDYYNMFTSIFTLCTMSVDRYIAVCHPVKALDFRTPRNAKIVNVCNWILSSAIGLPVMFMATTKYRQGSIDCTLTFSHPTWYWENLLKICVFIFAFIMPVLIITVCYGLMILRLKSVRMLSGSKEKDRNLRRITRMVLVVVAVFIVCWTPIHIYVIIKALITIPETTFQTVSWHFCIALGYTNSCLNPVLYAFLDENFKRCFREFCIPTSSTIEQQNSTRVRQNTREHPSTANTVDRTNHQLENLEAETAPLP
Method in brief: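 Rat µ receptor stably expressed in CHO cells; membranes (100 µg protein) incubated 90 min at 22 °C in 50 mM Tris pH 7.4 with 3 mM Mg2+ and bestatin, captopril, L-leucyl-L-leucine. [3H]DAMGO at 0.5-0.8 nM; nonspecific binding with 10 µM DAMGO. Filtration on PEI-presoaked GF/B filters, scintillation counting.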

| SMILES | IC50 [1] | Ratio [2] | IC50 [3] |
| --- | --- | --- | --- |
| CC(C)C[C@H](NC(=O)[C@H](Cc1ccc(N=C=S)cc1)NC(=O)CNC(=O)CNC(=O)[C@H](Cc1ccc(O)cc1)N(Cc1ccccc1)Cc1ccccc1)C(=O)O | 34.9 nM | 54 | 1900 nM |
| CC(C)C[C@H](NC(=O)[C@H](Cc1ccc(NCCl)cc1)NC(=O)CNC(=O)CNC(=O)[C@H](Cc1ccc(O)cc1)N(Cc1ccccc1)Cc1ccccc1)C(=O)O | 145 nM | 131 | 19000 nM |
| C=CCN(CC=C)[C@@H](Cc1ccc(O)cc1)C(=O)NC(C)(C)C(=O)NC(C)(C)C(=O)N[C@@H](Cc1ccccc1)C(=O)N[C@@H](CC(C)C)C(=O)O (HELM PEPTIDE1{[C=CCN(CC=C)[C@@H](Cc1ccc(O)cc1)C(=O)[*:2]].[Aib].[Aib].F.L}$$$$V2.0) | 703 nM | 27 | 18900 nM |
| CC(C)C[C@H](NC(=O)[C@H](Cc1ccccc1)NC(=O)CNC(=O)CNC(=O)[C@H](Cc1ccc(O)cc1)N(Cc1ccccc1)Cc1ccccc1)C(=O)O (HELM PEPTIDE1{[O=C([C@H](Cc1ccc(O)cc1)N(Cc1ccccc1)Cc1ccccc1)[*:2]].G.G.F.L}$$$$V2.0) | 78.2 nM | 20 | 1600 nM |
| CC(C)C[C@H](NC(=O)[C@H](Cc1ccc(NC(=O)CBr)cc1)NC(=O)CNC(=O)CNC(=O)C(Cc1ccc(O)cc1)N(Cc1ccccc1)Cc1ccccc1)C(=O)O (stereo partly drawn) (X1-GG[Phe(4-NH2)](BrAc)L-OH) | – | 61 | – |
| CC(C)C[C@H](NC(=O)[C@H](Cc1ccc(NC(=O)CBr)cc1)NC(=O)CNC(=O)CNC(=O)[C@H](Cc1ccc(O)cc1)N(Cc1ccccc1)Cc1ccccc1)C(=O)O ({Tyr(Nα,Nα-Bn2)}-GG[Phe(4-NH2)](BrAc)L-OH) | 149 nM | – | 9100 nM |
| C=CCN(CC=C)[C@@H](Cc1ccc(O)cc1)C(=O)NC(C)(C)C(=O)NC(C)C(=O)N[C@@H](Cc1ccc(N)cc1)C(=O)N[C@@H](CC(C)C)C(=O)O (stereo partly drawn) ({Tyr(Nα,Nα-allyl2)}-[Aib][ξA][Phe(4-NH2)]L-OH) | 1390 nM | 63 | 87700 nM |
| C=CCN(CC=C)[C@@H](Cc1ccc(O)cc1)C(=O)NC(C)C(=O)NC(C)C(=O)N[C@@H](Cc1ccc(NC(=O)CBr)cc1)C(=O)N[C@@H](CC(C)C)C(=O)O (stereo partly drawn) ({Tyr(Nα,Nα-allyl2)}-[ξA][ξA][Phe(4-NH2)](BrAc)L-OH) | 392 nM | – | > 10000 nM |
